According to ChEMBL document CHEMBL4359825, “Synthesis of novel S-linked dihydroartemisinin derivatives and evaluation of their anticancer activity” (Eur J Med Chem, 2019):
pIC50: −log10 of the molar value. The source made the active and inactive calls. The calls are words filed in the database; no cut-off is given here.

Tests used:
A549 = assay: Anticancer activity against human A549 cells assessed as cell viability measured after 72 hrs by MTT assay (reference value: 100 +/- 9.6 %); format: functional; set-up: concentration or dose not given beside the values
HepG2 [1] = assay: Anticancer activity against human HepG2 cells assessed as cell viability measured after 72 hrs by MTT assay (reference value: 100 +/- 6.5 %); format: functional; set-up: concentration or dose not given beside the values
MDA-MB-231 [2] = assay: Anticancer activity against human MDA-MB-231 cells assessed as cell viability measured after 72 hrs by MTT assay (reference value: 100 +/- 20.0 %); format: functional; set-up: concentration or dose not given beside the values
PC-3 [3] = assay: Anticancer activity against human PC3 cells assessed as cell viability measured after 72 hrs by MTT assay (reference value: 100 +/- 18.8 %); format: functional; set-up: concentration or dose not given beside the values
HeLa = assay: Anticancer activity against human HeLa cells assessed as cell viability measured after 72 hrs by MTT assay (reference value: 100 +/- 11.5 %); format: functional; set-up: concentration or dose not given beside the values
A-431 [4] = assay: Anticancer activity against human A431 cells assessed as cell viability measured after 72 hrs by MTT assay (reference value: 100 +/- 11.7 %); format: functional; set-up: concentration or dose not given beside the values
LNCaP = assay: Anticancer activity against human LNCAP cells assessed as cell viability measured after 72 hrs by MTT assay (reference value: 100 +/- 5.0 %); format: functional; set-up: concentration or dose not given beside the values
[5] = Solubility of compound in water; format: physicochemical; settings: buffer
[6] = Elimination half-life in Sprague-Dawley rat at 10 mg/kg administered as iv bolus dose by EC-HPLC analysis; format: ADME, organism-based; settings: in vivo, read-out: beta t1/2
HepG2 [7] = assay: Anticancer activity against human HepG2 cells assessed as reduction in cell viability measured after 72 hrs by MTT assay; format: functional, cell-based; settings: HepG2, 72 h
PC-3 [8] = assay: Anticancer activity against human PC3 cells assessed as reduction in cell viability measured after 72 hrs by MTT assay; format: functional, cell-based; settings: PC-3, 72 h
A-431 [9] = assay: Anticancer activity against human A431 cells assessed as reduction in cell viability measured after 72 hrs by MTT assay; format: functional, cell-based; settings: A-431, 72 h
MDA-MB-231 [10] = assay: Anticancer activity against human MDA-MB-231 cells assessed as reduction in cell viability measured after 72 hrs by MTT assay; format: functional, cell-based; settings: MDA-MB-231, 72 h
PC-3 [11] = assay: Cell cycle arrest in human PC3 cells assessed as accumulation at G0/G1 phase at 3 uM measured after 48 hrs by RNase/propidium iodide staining based flow cytometry analysis (reference value: 35.13 %); format: functional
PC-3 [12] = assay: Cell cycle arrest in human PC3 cells assessed as accumulation at G0/G1 phase at 10 uM measured after 48 hrs by RNase/propidium iodide staining based flow cytometry analysis (reference value: 35.13 %); format: functional
PC-3 [13] = assay: Anticlonogenic activity against human PC3 cells assessed as reduction in colony formation at 10 uM incubated for 72 hrs supplemented with fresh medium containing measured after 15 days by colony formation assay; format: functional, cell-based
How it was run: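 Clonogenic assay: PC-3 seeded at 500 cells/well in six-well plates, allowed to adhere overnight, then treated. Medium and compound renewed every 72 h over 15 days. Colonies fixed with 3.7% formaldehyde for 20 min, stained with 0.4% crystal violet and counted. Three experiments, each in quadruplicate, expressed as fold change versus control.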

PC-3 [14] = assay: Cell cycle arrest in human PC3 cells assessed as accumulation at G2/M phase at 3 uM measured after 48 hrs by RNase/propidium iodide staining based flow cytometry analysis (reference value: 22.84 %); format: functional
PC-3 [15] = assay: Effect on Pin1 expression in human PC3 cells at 0.1 to 10 uM measured after 72 hrs by Western blot analysis; format: functional, cell-based
How it was run: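 Western blot: PC-3 seeded 1.25 × 10^5/well, exposed to 0.1–10 μM for 72 h. Lysed in 2× SDS buffer and sonicated; 20–25 μg protein run on 12% SDS gel, transferred to PVDF, blocked in 5% BSA/TBST. Primary antibodies overnight, secondary 1 h; ECL detection, β-actin loading control.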

PC-3 [16] = assay: Cell cycle arrest in human PC3 cells assessed as accumulation at G2/M phase at 10 uM measured after 48 hrs by RNase/propidium iodide staining based flow cytometry analysis (reference value: 22.84 %); format: functional
PC-3 [17] = assay: Induction of apoptosis in human PC3 cells assessed as loss of cell morphology at 3 to 10 uM after 72 hrs by phase contrast microscopy; format: functional, cell-based
How it was run: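 PC-3 cells in exponential growth exposed to 3 or 10 μM for 72 h, washed gently with PBS, and apoptotic morphology recorded by phase-contrast microscopy.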

PC-3 [18] = assay: Cell cycle arrest in human PC3 cells assessed as accumulation at S phase at 3 uM measured after 48 hrs by RNase/propidium iodide staining based flow cytometry analysis (reference value: 42.03 %); format: functional
PC-3 [19] = assay: Induction of apoptosis in human PC3 cells assessed as nuclear condensation at 3 to 10 uM after 72 hrs by Hoechst 33342 staining based fluorescence microscopy; format: functional, cell-based
How it was run: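 PC-3 cells treated 72 h with 3 or 10 μM, stained with Hoechst 33342 for 15 min at room temperature in the dark, washed with PBS, and nuclei examined by fluorescence microscopy for condensation.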

PC-3 [20] = assay: Cell cycle arrest in human PC3 cells assessed as accumulation at S phase at 10 uM measured after 48 hrs by RNase/propidium iodide staining based flow cytometry analysis (reference value: 42.03 %); format: functional

Row | Structure (SMILES) | Activity (A549) | Activity (HepG2 [1]) | Activity (MDA-MB-231 [2]) | Activity (PC-3 [3]) | Activity (HeLa) | Activity (A-431 [4]) | Activity (LNCaP) | further results
1 | C[C@H]1[C@@H](Sc2ccc(Cl)cc2)O[C@@H]2O[C@@]3(C)CC[C@H]4[C@H](C)CC[C@@H]1[C@@]24OO3 | 52% | 36% | 70% | 99% | 41% | 36% | 37% | 
2 | COC(=O)CS[C@H]1O[C@@H]2O[C@@]3(C)CC[C@H]4[C@H](C)CC[C@@H]([C@H]1C)[C@@]24OO3 | 97% | 94% | 99% | 44% | 80% | 77% | 71% | 
3 | C[C@H]1[C@@H](O)O[C@@H]2O[C@@]3(C)CC[C@H]4[C@H](C)CC[C@@H]1[C@@]24OO3 [ARTENIMOL] |  |  |  |  |  |  |  | solubility [5]: Soluble; half-life [6]: < 1 h
4 | C[C@H]1[C@@H](Sc2cccc(C(=O)O)c2)O[C@@H]2O[C@@]3(C)CC[C@H]4[C@H](C)CC[C@@H]1[C@@]24OO3 | 89% | 60% | 97% | 41% | 58% | 90% | 43% | 
5 | C[C@H]1[C@H](Sc2ccc3ccccc3n2)O[C@@H]2O[C@@]3(C)CC[C@H]4[C@H](C)CC[C@@H]1[C@@]24OO3 | 100% | 96% | 90% | 33% | 87% | 93% | 77% | 
6 | C[C@H]1[C@H](Sc2ccc(Cl)cc2)O[C@@H]2O[C@@]3(C)CC[C@H]4[C@H](C)CC[C@@H]1[C@@]24OO3 | 55% | 42% | 97% | 70% | 48% | 42% | 37% | 
7 | C[C@H]1[C@H](Sc2ccc([N+](=O)[O-])cc2)O[C@@H]2O[C@@]3(C)CC[C@H]4[C@H](C)CC[C@@H]1[C@@]24OO3 | 70% | 56% | 98% | 50% | 50% | 44% | 46% | 
8 | CCCCCCS[C@H]1O[C@@H]2O[C@@]3(C)CC[C@H]4[C@H](C)CC[C@@H]([C@H]1C)[C@@]24OO3 | 55% | 41% | 39% | 39% | 49% | 45% | 46% | pIC50 (HepG2 [7]): 4.97; pIC50 (PC-3 [8]): 5.24; pIC50 (A-431 [9]): 5.40; pIC50 (MDA-MB-231 [10]): 5.40
9 | C[C@H]1[C@H](Sc2nnnn2C)O[C@@H]2O[C@@]3(C)CC[C@H]4[C@H](C)CC[C@@H]1[C@@]24OO3 | 89% | 95% | 75% | 47% | 95% | 87% | 78% | 
10 | C[C@@H]1CC[C@H]2[C@@H](C)C(=O)O[C@@H]3O[C@@]4(C)CC[C@@H]1[C@]32OO4 [ARTEMISININ] |  |  |  |  |  |  |  | Activity (PC-3 [11]): 33.48%; Activity (PC-3 [12]): 35.55%; Activity (PC-3 [13]): Active; Activity (PC-3 [14]): 22.1%; Activity (PC-3 [15]): inactive; Activity (PC-3 [16]): 16.07%; Activity (PC-3 [17]): Active; Activity (PC-3 [18]): 44.42%; Activity (PC-3 [19]): Active; Activity (PC-3 [20]): 48.38%
11 | C[C@H]1[C@@H](Sc2ccc3ccccc3n2)O[C@@H]2O[C@@]3(C)CC[C@H]4[C@H](C)CC[C@@H]1[C@@]24OO3 | 87% | 72% | 78% | 39% | 63% | 44% | 41% | 
12 | COC(=O)CS[C@@H]1O[C@@H]2O[C@@]3(C)CC[C@H]4[C@H](C)CC[C@@H]([C@H]1C)[C@@]24OO3 | 91% | 80% | 98% | 32% | 79% | 75% | 60% | 
13 | CCCCCCS[C@@H]1O[C@@H]2O[C@@]3(C)CC[C@H]4[C@H](C)CC[C@@H]([C@H]1C)[C@@]24OO3 | 70% | 35% | 72% | 90% | 44% | 35% | 36% | 
14 | CCCCS[C@@H]1O[C@@H]2O[C@@]3(C)CC[C@H]4[C@H](C)CC[C@@H]([C@H]1C)[C@@]24OO3 | 96% | 92% | 90% | 92% | 82% | 86% | 90% | 
15 | COC(=O)Cc1ccc(SC2O[C@@H]3O[C@@]4(C)CC[C@H]5[C@H](C)CC[C@@H]([C@H]2C)[C@@]35OO4)cc1 (stereo not given in full) | 74% | 67% | 96% | 31% | 43% | 52% | 31% | 
16 | C[C@H]1[C@@H](Sc2nnnn2C)O[C@@H]2O[C@@]3(C)CC[C@H]4[C@H](C)CC[C@@H]1[C@@]24OO3 | 100% | 93% | 86% | 28% | 93% | 97% | 97% | 
17 | C[C@H]1[C@@H](Sc2ccc(C(=O)O)cc2)O[C@@H]2O[C@@]3(C)CC[C@H]4[C@H](C)CC[C@@H]1[C@@]24OO3 | 76% | 45% | 64% | 32% | 55% | 31% | 41% | 
18 | CCCCS[C@H]1O[C@@H]2O[C@@]3(C)CC[C@H]4[C@H](C)CC[C@@H]([C@H]1C)[C@@]24OO3 | 79% | 52% | 71% | 33% | 49% | 47% | 47% | 
19 | C[C@H]1[C@H](Sc2ccc(C(=O)O)cc2)O[C@@H]2O[C@@]3(C)CC[C@H]4[C@H](C)CC[C@@H]1[C@@]24OO3 | 79% | 64% | 95% | 84% | 60% | 58% | 47% | 
